Source: paper PMC8605766 (ACS chemical neuroscience, 2021)
Where “and” joins values, the source holds several entries; their conditions need not be identical. Equal entries are not always repeated. Blank lines part the entries; values can stand above or below the molecule they belong to.

Key:
[1] = biological target: S1PR1 (Rattus norvegicus, UniProt P48303); assay: In vitro autoradiography of [^3H]CS1P1 in the rat brain and spinal cord; assay type: binding; settings: 10 μM NIBR-0213
Procedure, shortened: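 Frozen 14 μm sections from adult SD rat brain and spinal cord, pre-incubated 5 min at RT in HBSS with 10 mM HEPES, 5 mM MgCl₂, 0.2% BSA, 0.1 mM EDTA, pH 7.4. Labelled with 0.5 nM radioligand, 1 h at RT with shaking. […] Washed 3 × 5 min, ice-cold water dip, air-dried overnight. Film exposure 15 days with tritium standards. Specific binding = total − nonspecific in randomly chosen ROIs.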

[2] = biological target: recombinant human S1PR1 (hS1PR1) membranes (Homo sapiens, UniProt P21453); assay: Competition binding assay against [^3H]CS1P1 with recombinant hS1PR1 membranes; settings: displacement of 8 nM [^3H]CS1P1, recombinant hS1PR1 membranes
Chain of recombinant human S1PR1 (hS1PR1) membranes (P21453 whole entry): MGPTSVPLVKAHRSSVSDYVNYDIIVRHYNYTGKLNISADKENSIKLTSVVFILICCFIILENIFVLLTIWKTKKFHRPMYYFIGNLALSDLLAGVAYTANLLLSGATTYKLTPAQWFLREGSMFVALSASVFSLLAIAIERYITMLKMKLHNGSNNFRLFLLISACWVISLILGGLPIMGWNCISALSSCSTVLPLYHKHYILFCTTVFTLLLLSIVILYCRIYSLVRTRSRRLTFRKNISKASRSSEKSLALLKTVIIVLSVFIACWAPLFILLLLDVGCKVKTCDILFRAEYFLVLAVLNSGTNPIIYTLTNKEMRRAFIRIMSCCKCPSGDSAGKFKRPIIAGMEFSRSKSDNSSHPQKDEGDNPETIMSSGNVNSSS

[3] = system: MS patients; settings: particularly deep gray matter structures; cited from earlier work

Chain of S1PR1 (P48303 whole entry): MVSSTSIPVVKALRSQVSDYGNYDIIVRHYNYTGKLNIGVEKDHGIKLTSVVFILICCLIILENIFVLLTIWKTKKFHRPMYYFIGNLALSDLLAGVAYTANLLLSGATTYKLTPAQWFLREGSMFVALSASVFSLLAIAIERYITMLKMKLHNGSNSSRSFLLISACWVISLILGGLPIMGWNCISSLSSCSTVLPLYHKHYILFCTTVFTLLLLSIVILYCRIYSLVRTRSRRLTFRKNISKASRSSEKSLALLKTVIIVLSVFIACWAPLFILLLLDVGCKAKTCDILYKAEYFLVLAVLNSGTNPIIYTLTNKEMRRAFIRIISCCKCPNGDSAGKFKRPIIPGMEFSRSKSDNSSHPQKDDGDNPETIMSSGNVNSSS

Structure (SMILES): Cc1cc([C@@H](C)Nc2cccc(-c3cc(C)c(C(=O)N[C@@H](C)C(=O)O)c(C)c3)c2)ccc1Cl [NIBR-0213]
blocking of [^3H]CS1P1 radioactivity [1]: can be blocked

Ki [2]: < 10 nM and 5.7 nM
Structure (SMILES): CCCCCCCCCCCCC/C=C/[C@@H](O)[C@@H](N)COP(=O)(O)O [S1P, Sphingosine-1-phosphate]

Structure (SMILES): CCCCCCCCc1ccc(CCC(N)(CO)CO)cc1 [fingolimod]
effect on brain atrophy [3]: reduced brain atrophy
